Bioassay records from PubChem.
Shown are actives, neighbours in structure and some others; about 3% of the full set was active somewhere.
CendR NRP1 mod = alters CendR peptide binding to human NRP-1; O14786; FAM-RPARPAR peptide binding to NRP-1, fluorescence polarization; inhibition, % at 25 µM; 360,000 tested, 0.85% active;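 active = inhibition or corrected inhibition above about 18%, plus a signal ratio from 0.5 to 1.5, limit read from the data, passing the limit was not always enough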
PLCg1 inh = PLC-gamma1 (human) inhibition, primary screen; AID 720700; inhibition, % at 12.2 µM; purified PLC-gamma1, fluorogenic substrate, fluorescence; 370,000 tested, 0.84% active
KLK7 zymogen act = proKLK7 (human) activation, primary screen; purified proKLK7, EDANS-DABCYL substrate fluorescence; 100% is mature enzyme control, 0% vehicle; activation, % at 7 µM; 370,000 tested, 0.9% active;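 active = activation above the mean of all tested compounds plus 3 SD, computed per campaign excluding outliers beyond control limits, cut at about 13% in these data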
DDE Tn6 FP inh = inhibitors of Tn6 peptide binding to human fibrin DD(E); P02675; Fibrin DD(E) TRITC-Tn6 fluorescence polarization displacement; inhibition, % at 8.3 µM; 370,000 tested, 0.21% active; AID 720509;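 active = inhibition above a per-campaign cutoff: mean of compounds within control limits plus 3 SD, cut at about 15% in these data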;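 note: 0% = median of all compound wells on the plate and 100% = blocking peptide control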
Target sequence (P02675 whole entry, looked up): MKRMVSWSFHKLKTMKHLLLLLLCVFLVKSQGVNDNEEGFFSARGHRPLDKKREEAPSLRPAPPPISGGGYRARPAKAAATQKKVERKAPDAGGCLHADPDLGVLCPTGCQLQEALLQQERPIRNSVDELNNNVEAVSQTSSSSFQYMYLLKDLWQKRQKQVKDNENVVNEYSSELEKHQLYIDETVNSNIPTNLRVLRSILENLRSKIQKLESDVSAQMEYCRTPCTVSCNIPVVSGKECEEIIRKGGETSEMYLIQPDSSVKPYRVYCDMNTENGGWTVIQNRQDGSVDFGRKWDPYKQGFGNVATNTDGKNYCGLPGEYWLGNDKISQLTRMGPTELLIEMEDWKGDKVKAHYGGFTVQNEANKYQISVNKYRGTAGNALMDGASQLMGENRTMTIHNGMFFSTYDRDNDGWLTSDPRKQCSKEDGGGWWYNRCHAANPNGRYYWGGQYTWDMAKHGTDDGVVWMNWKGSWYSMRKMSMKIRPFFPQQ
PLC-beta3 inh = PLC-beta3 (human) inhibition, primary screen | AID 720704 | Purified PLC-beta3, fluorogenic substrate, fluorescence | 370,000 tested, 0.18% active | Q01970 | inhibition, % at 12.2 µM; in the data active = inhibition above about 11%;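 note: 0% = median of compound wells on plate and 100% = full blocker control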
DDE Tn7 FP inh = disrupts Tn7 cyclic peptide binding to fibrin D-Dimer-E complex; AID 720508; FP displacement of FITC-Tn7 peptide from fibrin DD(E); 0% = median of compound wells per plate; inhibition, % at 8.3 µM; 370,000 tested, 0.13% active; P02675;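 active = inhibition above the mean of compounds falling within the control limits plus 3 SD of them, cut at about 14% in these data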;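 note: 0% = plate median of compound wells and 100% = 10 µM Aha-Tn7 peptide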
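Assay system: human fibrin DD(E) protein / Input: 2 µM fibrin DD(E) / Benchmarks: high control of 10 µM Aha-Tn7 peptide / Measured by: fluorescence polarization of the labelled Tn7 tracer / Medium: Tris buffer with calcium and detergent, pH 7.8 / Timing: 10 min compound pre-incubation, 3 h probe incubation at room temperature / Repeats: one replicate per compound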
PLCg1 ctr = counter-screen for PLC-beta3 inhibitors: inhibitors of human PLC-gamma1. shares compounds with PLCg1 inh. purified PLC-gamma1, fluorogenic substrate, fluorescence. inhibition, % at 12.3 µM. 3,300 tested, 3.1% active. AID 743258
PLCb3 confirm = confirmation of human PLC-beta3 inhibitors; shares compounds with PLCg1 inh; purified PLC-beta3, fluorogenic substrate fluorescence; inhibition, % at 12.3 µM; 3,300 tested, 1% active; AID 743261; in the data active = inhibition above about 11%
* = called active by the depositor; · = no result given. Cut-off read from the data, not from the text of the source, unless noted: active = inhibition above about 9.5%; inactive = the rest.

SMILES | CendR NRP1 mod | PLCg1 inh | KLK7 zymogen act | DDE Tn6 FP inh | PLC-beta3 inh | DDE Tn7 FP inh | PLCg1 ctr | PLCb3 confirm
O=C(c1ccncc1F)N1CCC(n2nnc3ncccc32)CC1 | · | 2 | 0 | -4 | 4 | 0 | · | ·
OC(COc1c(Cl)cc(Cl)cc1Cl)CN1CCCCC1 (configuration not stated) | -3 | 15* | 0 | -3 | 10 | -2 | -3 | 1
CC(C)C(OC(=O)c1cc2c(s1)CCCCC2)C(=O)NC(N)=O (configuration not stated) | 8 | 18* | 0 | -12 | 3 | -5 | -4 | -3
Cc1cc(=O)[nH]c(N2CCCC2)n1 | -8 | 12* | 1 | -8 | 5 | -1 | -9 | -3
CCC(C)(C)C1CCc2[nH]nc(C(=O)O)c2C1 (configuration not stated) | -4 | 2 | 0 | -6 | 2 | -6 | · | ·
CN(CCC1CCOCC1)C(=O)C1CCC(=O)N(CCc2ccccc2)C1 (configuration not stated) | -8 | 9.7* | -1 | -2 | 1 | -2 | 0 | -51
Cc1ccc(S(=O)(=O)N(C)C)cc1NC(=O)C1CCN(C(=O)Nc2ccccc2)CC1 | 1 | 0 | 0 | -6 | -10 | 2 | · | ·
Cc1ccc(NC(=S)NCc2ccc(Cl)cc2)c(C)c1 | -10 | 11* | 0 | -1 | -1 | -5 | -3 | -5
COP(=O)(OC)C(NC(=O)OCc1ccccc1)C(C)C (configuration not stated) | · | 2 | 0 | -2 | 4 | -5 | · | ·
O=C(NCCc1ccccc1)OCc1cn(Cc2cccc(C(F)(F)F)c2)nn1 | · | -2 | 0 | -11 | 0 | -2 | · | ·
COC(=O)[C@]12C[C@H](CC(=O)NCCc3ccccc3OC)C(=O)N(CCc3ccc(OC)c(OC)c3)C1=C[C@H](COCc1ccccc1)O[C@@H]2C | · | 13* | 1 | 3 | 6 | -6 | -4 | -1
CCOC(=O)c1c(/N=C/c2cc(C)ccc2O)sc2c1CCN(C)C2 | -18 | -9 | 0 | -5 | -11 | -2 | · | ·
COc1cc(-c2c(C(=O)c3ccccc3)[nH]c(N)c2C(N)=O)ccc1O | · | 4 | · | -2 | -4 | -2 | · | ·
Cc1cccc(NC2=C(NC(=O)c3ccccc3)C(=O)c3ccccc3C2=O)c1 | -7 | 10* | 0 | 1 | 6 | 1 | 5 | 4
CCc1ccccc1NC(=O)CN(C)C(=O)COC(=O)c1cccnc1Cl | -3 | 10* | 0 | 3 | -1 | -5 | -6 | 0
CCOC(=O)c1sc(NC(=O)CCCCl)nc1C | -2 | 9.8* | -1 | -1 | 5 | -10 | -1 | -2
Cc1cc(C)c2c(c1)/C(=N/NS(=O)(=O)c1ccccc1)CCC2 | 6 | 0 | 0 | -12 | 11* | 5 | 3 | -1
CN(C)S(=O)(=O)c1cccc(C(=O)NCCNC(=O)c2cccc(S(=O)(=O)N(C)C)c2)c1 | -1 | 2 | -1 | 1 | -4 | 3 | · | ·
O=C(COc1ccc(Br)cc1CO)Nc1ccc(S(=O)(=O)N2CCCC2)cc1 | -8 | -3 | 1 | 2 | -8 | 0 | · | ·
O=C(N/N=C/c1ccccn1)c1ccccc1 | -7 | 11* | 0 | -7 | 5 | 0 | -11 | -6
Fc1cccc(CNC2CCC23CCC(c2ccccc2)CC3)c1 (configuration not stated) | · | -2 | · | 2 | 0 | 5 | · | ·
